Here are results for 20 compounds from ChEMBL document CHEMBL3621064, “Fungal metabolite ophiobolin A as a promising anti-glioma agent: In vivo evaluation, structure-activity relationship and unique pyrrolylation of primary amines” (Bioorg Med Chem Lett, 2015).

The subject of data set [1] is MCF7. In words: Antiproliferative activity against human MCF7 cells by MTT assay. In kind it is functional. A digest of the protocol:
(§1)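 Cell lines grown in RPMI with 10% heat-inactivated fetal calf serum, 4 mM glutamine, gentamicin, penicillin and streptomycin. Growth inhibition by colorimetric MTT assay across a five-line panel: U373 GBM, A549 NSCLC and SKMEL-28 melanoma (apoptosis-resistant), plus Hs683 oligodendroglioma and MCF-7 breast (apoptosis-sensitive).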

A short description of data set [2]: Antiproliferative activity against human U373 cells by MTT assay. The following applies: U373 MG. In kind it is functional, U-373MG ATCC. A digest of the protocol:
as §1

Data set [3] deals with A549. In words: Antiproliferative activity against human A549 cells by MTT assay. Format: functional. In outline:
as §1

Data set [4] deals with SK-MEL-28. In words: Antiproliferative activity against human SK-MEL-28 cells by MTT assay. In kind it is functional. A digest of the protocol: as §1
The nature of data set [5]: Antiproliferative activity against human Hs683 cells by MTT assay. In kind it is functional. Conditions: Hs 683. A digest of the protocol: as §1
The test system of data set [6] is U-251. In words: Antitumor activity against luciferase expressing human U251 cells xenografted in mouse assessed as inhibition of tumor growth at 10 mg/kg, ip dosed as 3 doses per week for 21 days. In kind it is functional, organism-based. In outline: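 Orthotopic U251-luciferase human GBM tumors in mice; 10 mg/kg IP 3x weekly for 21 days versus 0.9% saline vehicle; relative tumor growth followed by temporal bioluminescence imaging.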

In data set [7] the test system is U-251. Description: Antitumor activity against luciferase expressing human U251 cells xenografted in mouse assessed as increase in mouse survival at 10 mg/kg, ip dosed as 3 doses per week for 21 days. Format: functional, organism-based. A digest of the protocol:
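Orthotopic mouse GBM model inoculated with 1×10^6 U251-LUC cells; 10 mg/kg IP 3x per week for 21 days, 0.9% saline vehicle control; mice without signs of GBM sacrificed on day 100 after inoculation and counted as long-term survivors; survival monitored.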

The nature of data set [8]: Growth inhibition of human NCI60 cells. Format: functional.
Data set [9] deals with Brain. Description: Drug level in brain tumor of luciferase expressing human U251 cells xenografted mouse dosed intravenously and measured after 15 mins. In kind it is ADME, organism-based, U-251. Conditions: in vivo, iv, 0.25 h. In outline:
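Single intravenous injection into lateral tail vein of a mouse bearing a brain tumor; brain tumor extract taken 15 min post administration and analysed for intact compound.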

The source made the active and inactive calls. No cut-off for these calls is given here.

As to `C#CCCCOC(=O)/C=C/C1=C/C[C@@H]2[C@](C)(CC[C@@]23O[C@@H](C=C(C)C)C[C@@H]3C)C[C@H]2[C@@H]1C(=O)C[C@@]2(C)O`, the GI50 was 12 µM in data set [1]; 20 µM in data set [2]; 15 µM in data set [3]; 23 µM in data set [4]; 12 µM in [5].
In the case of `CC(C)=C[C@H]1C[C@H](C)[C@]2(CC[C@]3(C)C[C@H]4[C@H](C(=O)C[C@@]4(C)O)/C(C=O)=C\C[C@H]32)O1` [OPHIOBOLIN A], the TGI result in [6] was “Active”. Besides, the result in data set [7] was Active. The GI50 is 0.06 µM in data set [1]; 0.06 µM in [2]; 0.1 µM in data set [3]; 0.07 µM in data set [8]; 0.05 µM in [4]; 0.02 µM in data set [5]. In addition, the Drug uptake entry in data set [9] was “Active”.
In the case of `C#CCOC(C)(C)[C@@H](Br)[C@H]1C[C@H](C)[C@]2(CC[C@]3(C)C[C@H]4[C@H](C(=O)C[C@@]4(C)O)/C(C=O)=C\C[C@H]32)O1`, the GI50 was 0.8 µM in data set [1]; 1.4 µM in data set [2]; 0.8 µM in data set [3]; 0.6 µM in data set [4]; 0.6 µM in data set [5].
In the case of `CC(=O)N[C@@H](CCCCn1cc2c3c1C[C@@](C)(O)[C@H]3C[C@@]1(C)CC[C@@]3(O[C@@H](C=C(C)C)C[C@@H]3C)[C@@H]1/C=C\2)C(=O)O`, the concentration for 50% growth inhibition (GI50) in data set [1], in data set [2], in [3], in data set [4] and in [5] was more than 100 µM throughout.
Regarding `CCOC(C)(C)[C@@H](Br)[C@H]1C[C@H](C)[C@]2(CC[C@]3(C)C[C@H]4[C@H](C(=O)C[C@@]4(C)O)/C(C=O)=C\C[C@H]32)O1`, the GI50 in [1] is 1.2 µM; in [2], 1.2 µM; in data set [3] it was 0.9 µM; in data set [4], 0.6 µM; in [5] it was 0.9 µM.
`CC(C)=C[C@H]1C[C@H](C)[C@]2(CC[C@]3(C)C[C@H]4c5c(cn(CCCCCCn6cc7c8c6C[C@@](C)(O)[C@H]8C[C@@]6(C)CC[C@@]8(O[C@@H](C=C(C)C)C[C@@H]8C)[C@@H]6/C=C\7)c5C[C@@]4(C)O)/C=C\[C@H]32)O1`: the GI50 in data set [1] is 14 µM; in data set [2] it was 30 µM; in [3], 26 µM; in [4] it was 24 µM; in data set [5], 25 µM.
Turning to `CC(C)=C[C@H]1C[C@H](C)[C@]2(CC[C@]3(C)C[C@@H]4C(C)=CC(=O)[C@H]4/C(C=O)=C\C[C@H]32)O1` [3-ANHYDRO-6-EPI-OPHIOBOLIN A], the GI50 amounted to 10 µM in [1]; 18 µM in data set [2]; 9 µM in data set [3]; 8 µM in data set [4]; 8 µM in [5].
For the compound `CC(C)=C[C@H]1C[C@H](C)[C@]2(CC[C@]3(C)C[C@H]4c5c(cn(Cc6ccccc6)c5C[C@@]4(C)O)/C=C\[C@H]32)O1`, the GI50 in [1] is 40 µM; in data set [2] it was 69 µM; in data set [3] it was 51 µM; in [4], 58 µM; in data set [5] it was 46 µM.
In the case of `CC(=O)N[C@@H](CCCC/N=C/C1=C/C[C@@H]2[C@](C)(CC[C@@]23O[C@@H](C=C(C)C)C[C@@H]3C)C[C@H]2[C@@H]1C(=O)C[C@@]2(C)O)C(=O)O`, the GI50 turned out to be 4 µM in data set [1]; 4 µM in [2]; 3 µM in [3]; 3 µM in data set [4]; 3 µM in data set [5].
As to `C#CCCCCOC(C)(C)[C@@H](Br)[C@H]1C[C@H](C)[C@]2(CC[C@]3(C)C[C@H]4[C@H](C(=O)C[C@@]4(C)O)/C(C=O)=C\C[C@H]32)O1`, the GI50 in data set [1] was 1.4 µM; in data set [2], 2.2 µM; in [3], 1 µM; in [4] it was 0.6 µM; in [5] it was 0.8 µM.
For `CC(C)=C[C@H]1C[C@H](C)[C@]2(CC[C@]3(C)C[C@H]4[C@H](C(=O)C[C@@]4(C)O)C(/C=C/C#N)=C\C[C@H]32)O1`, the GI50 was 26 µM in [1]; 27 µM in data set [2]; 27 µM in [3]; 28 µM in [4]; 22 µM in data set [5].
For `CC(C)=C[C@H]1C[C@H](C)[C@]2(CC[C@]3(C)C[C@H]4c5c(cnnc5C[C@@]4(C)O)CC[C@H]32)O1`, the 50% growth inhibitory concentration (GI50) was determined as 27 µM in data set [1]; 30 µM in data set [2]; 34 µM in [3]; 29 µM in [4]; 29 µM in data set [5].
For the compound `CC(=O)O[C@]1(C)Cc2occ3c2[C@@H]1C[C@@]1(C)CC[C@@]2(O[C@@H](C=C(C)C)C[C@@H]2C)[C@@H]1/C=C\3`, the GI50 in [1] turned out to be 13 µM; in [2], 8 µM; in data set [3], 6 µM; in data set [4], 6 µM; in data set [5], 11 µM.
As for `CCOC1O[C@@]2(OCC)C[C@@](C)(O)[C@H]3C[C@@]4(C)CC[C@@]5(O[C@@H](C=C(C)C)C[C@@H]5C)[C@@H]4C/C=C/1[C@H]32` (mixture of isomers), the GI50 in [1] was determined as 0.2 µM; in data set [2] it was 0.4 µM; in data set [3], 0.3 µM; in data set [4], 0.1 µM; in data set [5] it was 0.2 µM.
`CCCO[C@H]1O[C@@]2(OCCC)C[C@@](C)(O)[C@H]3C[C@@]4(C)CC[C@@]5(O[C@@H](C=C(C)C)C[C@@H]5C)[C@@H]4C/C=C/1[C@H]32`: the GI50 turned out to be 0.2 µM in data set [1]; 0.4 µM in data set [2]; 0.3 µM in [3]; 0.2 µM in data set [4]; 0.2 µM in data set [5].
Turning to `C[C@H]1C[C@H]([C@H](Br)C(C)(C)OCc2cn(Cc3ccccc3)nn2)O[C@@]12CC[C@]1(C)C[C@H]3[C@H](C(=O)C[C@@]3(C)O)/C(C=O)=C\C[C@H]12`, the GI50 in data set [1] was determined as 1.2 µM; in data set [2], 3.4 µM; in data set [3], 1.2 µM; in [4] it was 1 µM; in [5], 0.8 µM.
As to `CO[C@H]1O[C@@]2(OC)C[C@@](C)(O)[C@H]3C[C@@]4(C)CC[C@@]5(O[C@@H](C=C(C)C)C[C@@H]5C)[C@@H]4C/C=C/1[C@H]32`, the GI50 in data set [1] turned out to be 0.4 µM; in [2], 0.4 µM; in data set [3] it was 0.3 µM; in data set [4], 0.3 µM; in data set [5] it was 0.4 µM.
In the case of `COC(=O)/C=C/C1=C/C[C@@H]2[C@](C)(CC[C@@]23O[C@@H](C=C(C)C)C[C@@H]3C)C[C@H]2[C@@H]1C(=O)C[C@@]2(C)O`, the GI50 came out at 43 µM in data set [1]; 86 µM in data set [2]; 59 µM in data set [3]; 86 µM in data set [4]; 59 µM in [5].
Turning to `CC(C)=C[C@H]1C[C@H](C)[C@]2(CC[C@]3(C)C[C@H]4c5c(cn(CCc6ccc(O)cc6)c5C[C@@]4(C)O)/C=C\[C@H]32)O1`, the GI50 in data set [1] turned out to be 23 µM; in data set [2], 54 µM; in data set [3] it was 35 µM; in [4], 33 µM; in data set [5], 33 µM.
Consider `C[C@H]1C[C@H](C2OC2(C)C)O[C@@]12CC[C@]1(C)C[C@H]3[C@H](C(=O)C[C@@]3(C)O)/C(C=O)=C\C[C@H]12` (mixture of isomers), for which the GI50 in [1] was 0.6 µM; in [2], 0.6 µM; in data set [3], 0.6 µM; in data set [4], 0.4 µM; in data set [5], 0.4 µM.
